Laboratory results as given in ChEMBL document CHEMBL1150393, “Evaluation of radiolabeled (hetero)aromatic analogues of N-(2-diethylaminoethyl)-4-iodobenzamide for imaging and targeted radionuclide therapy of melanoma” (J Med Chem, 2008).

Key:
[1] = Biodistribution in gall bladder of C57BL/6 mouse bearing mouse B16-F0 cells at 0.74 to 0.92 MBq, iv after 3 hrs; type: ADME, organism-based; details: in vivo
Method in brief: (§1)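 Male C57BL6 mice with s.c. left-flank B16-F0 melanoma (5 × 10⁵ cells in PBS). Two mice per time point frozen in liquid nitrogen after CO₂ sacrifice. Eight 40 µm whole-body cryosections per mouse read by multiwire proportional counter. cpm/mm² converted to kBq/g and expressed as %ID/g.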

[2] = Partition coefficient, log P in phosphate buffer solution at pH 7.4; type: physicochemical
Method in brief: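 Shake-flask partition: 50 µM [¹²⁵I]-labelled compound in phosphate buffer pH 7.4 was mixed with 2 mL n-octanol. Each phase was γ-counted, P was taken as the octanol/buffer activity ratio, and log P was reported.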

[3] = Drug excretion in mouse B16-F0 cells bearing C57BL/6 mouse urine at 0.74 to 0.92 MBq, iv after 72 hrs; type: ADME, organism-based; details: in vivo
Method in brief: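 Urine was collected from two B16-F0 tumour-bearing C57BL6 mice for up to 72 h after iv tail-vein injection of the [¹²⁵I]-labelled compound (0.1 µmol). Samples were counted to give cumulative urinary excretion as %ID.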

[4] = Biodistribution in tumor of C57BL/6 mouse bearing mouse B16-F0 cells at 0.74 to 0.92 MBq, iv after 1 hr; type: ADME, organism-based, Neoplasm; details: in vivo
Method in brief: (§2)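 [¹²⁵I]-labelled compound given iv by tail vein (0.1 µmol per mouse) to male C57BL6 mice bearing s.c. B16-F0 flank tumours (5 × 10⁵ cells in PBS). Two mice per time point were killed by CO₂, frozen in liquid nitrogen and cut into 40 µm cryosections, eight slices per mouse. Slice radioactivity was read on a multiwire proportional counter, converted to kBq/g and reported as %ID/g.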

[5] = Biodistribution in tumor of C57BL/6 mouse bearing mouse B16-F0 cells at 0.74 to 0.92 MBq, iv after 3 hrs; type: ADME, organism-based, Neoplasm; details: in vivo; method in brief: as §2
[6] = Biodistribution in tumor of C57BL/6 mouse bearing mouse B16-F0 cells at 0.74 to 0.92 MBq, iv after 6 hrs; type: ADME, organism-based, Neoplasm; details: in vivo; method in brief: as §2
[7] = Biodistribution in tumor of C57BL/6 mouse bearing mouse B16-F0 cells at 0.74 to 0.92 MBq, iv after 24 hrs; type: ADME, organism-based, Neoplasm; details: in vivo; method in brief: as §2
[8] = Biodistribution in tumor of C57BL/6 mouse bearing mouse B16-F0 cells at 0.74 to 0.92 MBq, iv after 72 hrs; type: ADME, organism-based, Neoplasm; details: in vivo; method in brief: as §2
[9] = Ratio of drug level in tumor to liver of C57BL/6 mouse bearing mouse B16-F0 cells at 0.74 to 0.92 MBq, iv after 1 hr; type: ADME, organism-based; details: in vivo
Method in brief: (§3)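 Tumour and organ radioactive concentrations came from whole-body cryosection counting (40 µm slices, eight per mouse, two mice per time) after tail-vein injection of the [¹²⁵I]-labelled compound (0.1 µmol) into male C57BL6 mice bearing s.c. B16-F0 melanoma. Each value is the ratio of the tumour concentration to the organ concentration.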

[10] = Ratio of drug level in tumor to liver of C57BL/6 mouse bearing mouse B16-F0 cells at 0.74 to 0.92 MBq, iv after 3 hrs; type: ADME, organism-based; details: in vivo; method in brief: as §3
[11] = Ratio of drug level in tumor to lung of C57BL/6 mouse bearing mouse B16-F0 cells at 0.74 to 0.92 MBq, iv after 1 hr; type: ADME, organism-based; details: in vivo; method in brief: as §3
[12] = Ratio of drug level in tumor to brain of C57BL/6 mouse bearing mouse B16-F0 cells at 0.74 to 0.92 MBq, iv after 1 hr; type: ADME, organism-based; details: in vivo; method in brief: as §3
[13] = system: Brain; assay: Biodistribution in brain of C57BL/6 mouse bearing mouse B16-F0 cells at 0.74 to 0.92 MBq, iv after 1 hr; type: ADME, organism-based; details: in vivo; method in brief: as §1
[14] = Biodistribution in intestinal content of C57BL/6 mouse bearing mouse B16-F0 cells at 0.74 to 0.92 MBq, iv after 1 hr; type: ADME, organism-based; details: in vivo; method in brief: as §1
[15] = Biodistribution in intestinal content of C57BL/6 mouse bearing mouse B16-F0 cells at 0.74 to 0.92 MBq, iv after 3 hrs; type: ADME, organism-based; details: in vivo; method in brief: as §1
[16] = Biodistribution in intestinal content of C57BL/6 mouse bearing mouse B16-F0 cells at 0.74 to 0.92 MBq, iv after 6 hrs; type: ADME, organism-based; details: in vivo; method in brief: as §1
[17] = Biodistribution in Stomach content of C57BL/6 mouse bearing mouse B16-F0 cells at 0.74 to 0.92 MBq, iv after 1 hr; type: ADME, organism-based; details: in vivo; method in brief: as §1
[18] = Biodistribution in Stomach content of C57BL/6 mouse bearing mouse B16-F0 cells at 0.74 to 0.92 MBq, iv after 3 hrs; type: ADME, organism-based; details: in vivo; method in brief: as §1
[19] = Biodistribution in Stomach content of C57BL/6 mouse bearing mouse B16-F0 cells at 0.74 to 0.92 MBq, iv after 6 hrs; type: ADME, organism-based; details: in vivo; method in brief: as §1
[20] = system: Liver; assay: Biodistribution in liver of C57BL/6 mouse bearing mouse B16-F0 cells at 0.74 to 0.92 MBq, iv after 1 hr; type: ADME, organism-based; details: in vivo; method in brief: as §1
[21] = system: Liver; assay: Biodistribution in liver of C57BL/6 mouse bearing mouse B16-F0 cells at 0.74 to 0.92 MBq, iv after 3 hrs; type: ADME, organism-based; details: in vivo; method in brief: as §1
[22] = system: Muscle tissue; assay: Biodistribution in muscle of C57BL/6 mouse bearing mouse B16-F0 cells at 0.74 to 0.92 MBq, iv after 1 hr; type: ADME, organism-based; details: in vivo; method in brief: as §1
[23] = system: Lung; assay: Biodistribution in lung of C57BL/6 mouse bearing mouse B16-F0 cells at 0.74 to 0.92 MBq, iv after 1 hr; type: ADME, organism-based; details: in vivo; method in brief: as §1
[24] = system: Spleen; assay: Biodistribution in spleen of C57BL/6 mouse bearing mouse B16-F0 cells at 0.74 to 0.92 MBq, iv after 1 hr; type: ADME, organism-based; details: in vivo; method in brief: as §2
[25] = system: Kidney; assay: Biodistribution in kidney of C57BL/6 mouse bearing mouse B16-F0 cells at 0.74 to 0.92 MBq, iv after 1 hr; type: ADME, organism-based; details: in vivo; method in brief: as §1
[26] = system: Blood; assay: Biodistribution in blood of C57BL/6 mouse bearing mouse B16-F0 cells at 0.74 to 0.92 MBq, iv after 1 hr; type: ADME, organism-based; details: in vivo; method in brief: as §1
[27] = system: Thyroid gland; assay: Biodistribution in thyroid of C57BL/6 mouse bearing mouse B16-F0 cells at 0.74 to 0.92 MBq, iv after 1 hr; type: ADME, organism-based; details: in vivo; method in brief: as §2
[28] = system: Thyroid gland; assay: Biodistribution in thyroid of C57BL/6 mouse bearing mouse B16-F0 cells at 0.74 to 0.92 MBq, iv after 3 hrs; type: ADME, organism-based; details: in vivo; method in brief: as §2
[29] = system: Thyroid gland; assay: Biodistribution in thyroid of C57BL/6 mouse bearing mouse B16-F0 cells at 0.74 to 0.92 MBq, iv after 6 hrs; type: ADME, organism-based; details: in vivo; method in brief: as §2
[30] = system: Thyroid gland; assay: Biodistribution in thyroid of C57BL/6 mouse bearing mouse B16-F0 cells at 0.74 to 0.92 MBq, iv after 24 hrs; type: ADME, organism-based; details: in vivo; method in brief: as §2
[31] = Biodistribution in uvea of C57BL/6 mouse bearing mouse B16-F0 cells at 0.74 to 0.92 MBq, iv after 1 hr; type: ADME, organism-based, Uveal tract; details: in vivo; method in brief: as §2
[32] = Biodistribution in uvea of C57BL/6 mouse bearing mouse B16-F0 cells at 0.74 to 0.92 MBq, iv after 3 hrs; type: ADME, organism-based, Uveal tract; details: in vivo; method in brief: as §2
[33] = Biodistribution in uvea of C57BL/6 mouse bearing mouse B16-F0 cells at 0.74 to 0.92 MBq, iv after 6 hrs; type: ADME, organism-based, Uveal tract; details: in vivo; method in brief: as §2
[34] = Biodistribution in uvea of C57BL/6 mouse bearing mouse B16-F0 cells at 0.74 to 0.92 MBq, iv after 24 hrs; type: ADME, organism-based, Uveal tract; details: in vivo; method in brief: as §2
[35] = Biodistribution in uvea of C57BL/6 mouse bearing mouse B16-F0 cells at 0.74 to 0.92 MBq, iv after 72 hrs; type: ADME, organism-based, Uveal tract; details: in vivo; method in brief: as §2
[36] = Binding affinity to melanin in water; design: concentration or dose not given beside the values; details: tested as the 125I-labelled form
[37] = Binding affinity to melanin in phosphate buffer solution; design: concentration or dose not given beside the values; details: tested as the 125I-labelled form

SMILES: CCN(CC)CCNC(=O)c1cc2c([125I])cccc2s1.Cl
- Drug uptake [1]: 65.56 % ID/g
- logD [2]: 1.54
- Activity [3]: 52.6%
- Drug uptake [4]: 12.5 % ID/g
- Drug uptake [5]: 10 % ID/g
- Drug uptake [6]: 8.7 % ID/g
- Drug uptake [7]: 7.3 % ID/g
- Drug uptake [8]: 1.7 % ID/g
- Ratio [9]: 5.64
- Ratio [10]: 7.98
- Ratio [11]: 3.38
- Ratio [12]: 15.4
- Drug uptake [13]: 0.81 % ID/g
- Drug uptake [14]: 71.13 % ID/g
- Drug uptake [15]: 73.02 % ID/g
- Drug uptake [16]: 37.7 % ID/g
- Drug uptake [17]: 20 % ID/g
- Drug uptake [18]: 5.93 % ID/g
- Drug uptake [19]: 18.77 % ID/g
- Drug uptake [20]: 2.21 % ID/g
- Drug uptake [21]: 1.25 % ID/g
- Drug uptake [22]: 0.77 % ID/g
- Drug uptake [23]: 3.69 % ID/g
- Drug uptake [24]: 3.88 % ID/g
- Drug uptake [25]: 5.61 % ID/g
- Drug uptake [26]: 1.37 % ID/g
- Drug uptake [27]: 24.03 % ID/g
- Drug uptake [28]: 67.21 % ID/g
- Drug uptake [29]: 139.12 % ID/g
- Drug uptake [30]: 79.82 % ID/g
- Drug uptake [31]: 16.09 % ID/g
- Drug uptake [32]: 19.51 % ID/g
- Drug uptake [33]: 16.29 % ID/g
- Drug uptake [34]: 11.06 % ID/g
- Drug uptake [35]: 9.22 % ID/g

SMILES: CCN(CC)CCNC(=O)c1cnc2cc(I)ccc2n1
- Activity [36]: 67.4%
- Activity [37]: 47.3%

SMILES: CCN(CC)CCNC(=O)c1cc2cc(I)ccc2[nH]1
- Activity [36]: 79.8%
- Activity [37]: 43.1%

SMILES: CCN(CC)CCNC(=O)c1nc2cc(I)ccc2[nH]1
- Activity [36]: 84.5%
- Activity [37]: 47.1%

SMILES: CCN(CC)CCNC(=O)c1ccc(I)nc1
- Activity [36]: 28.1%
- Activity [37]: 3.5%

SMILES: CCN(CC)CCNC(=O)c1cc2c(I)cccc2s1
- Activity [36]: 87.6%
- Activity [37]: 56.1%

SMILES: CCN(CC)CCNC(=O)c1ccc2cc(I)ccc2n1
- Activity [36]: 87.4%
- Activity [37]: 43.2%

SMILES: CCN(CC)CCNC(=O)c1ccc(I)cc1
- Activity [3]: 83.1%
- Drug uptake [5]: 9.1 % ID/g
- Drug uptake [6]: 7.7 % ID/g
- Drug uptake [7]: 3.7 % ID/g
- Drug uptake [8]: 0.8 % ID/g
